# Test results published in ChEMBL document CHEMBL3399974, “Discovery and SAR of novel series of imidazopyrimidinones and dihydroimidazopyrimidinones as positive allosteric modulators of the metabotropic glutamate receptor 5 (mGlu5)” (Bioorg Med Chem Lett, 2015).
# pEC50, pIC50: −log10 of the molar value. Calls of active or inactive are those of the source. The rule behind the calls is not given here.
# Tests used:
# [1] = Drug metabolism in human liver microsomes assessed as compound metabolized at 1 uM after 15 mins; format: ADME; details: read-out: Drug metabolism
# Method in brief: (§1)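 Test compound at 1 µM was incubated for 15 min with liver microsomes (human for HLM, rat for RLM). Read-out was % of compound metabolized.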
# [2] = Drug metabolism in rat liver microsomes assessed as compound metabolized at 1 uM after 15 mins; format: ADME; details: read-out: Drug metabolism; method in brief: as §1
# [3] = target: T1, Metabotropic glutamate receptor 5 (Rattus norvegicus, UniProt P31424); test: Negative allosteric modulation at rat mGluR5 expressed in HEK293 cells by calcium mobilization assay; format: functional, cell-based
# Method in brief: (§2)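 HEK293 cells stably expressing rat mGlu5 were run in a 'triple add' calcium mobilization assay that detects agonism, PAM and NAM activity together. Response amplitude was expressed as % of the maximal response to 100 µM glutamate. Values are the mean of three or more independent determinations.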
# [4] = target: Metabotropic glutamate receptor 5 (Rattus norvegicus) (UniProt P31424); test: Negative allosteric modulation at rat mGluR5 expressed in HEK293 cells by calcium mobilization assay relative to glutamate; details: 30 uM
# [5] = target: T1, Metabotropic glutamate receptor 5; test: Positive allosteric modulation at rat mGluR5 expressed in HEK293 cells by calcium mobilization assay; format: functional, cell-based; method in brief: as §2
# [6] = target: Metabotropic glutamate receptor 5 (Rattus norvegicus) (UniProt P31424); test: Positive allosteric modulation at rat mGluR5 expressed in HEK293 cells assessed as amplitude of response at 30 uM by calcium mobilization assay relative to glutamate; format: functional, cell-based
# Method in brief: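 HEK293 cells stably expressing rat mGlu5 were used in a calcium mobilization assay. Test compound was given at 30 µM, and response amplitude is expressed as percent of the maximal response to 100 µM glutamate. Values are the average of three or more independent determinations.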
# Canis familiaris = test: Toxicity in dog assessed as dizziness at 0.5 mg/ml, iv; format: organism-based, Canis lupus familiaris; details: in vivo
# [7] = target: Metabotropic glutamate receptor 7 (Homo sapiens, UniProt Q14831); test: Positive allosteric modulation at mGluR7 (unknown origin)
# Rattus norvegicus [8] = test: Antipsychotic activity in rat assessed as reversal of amphetamine-induced hyperlocomotion at 3 mg/kg, po; format: functional, organism-based; set-up: dose 3 mg/kg
# Method in brief: (§3)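 Rats dosed orally; reversal of amphetamine-induced hyperlocomotion scored as % reversal of amphetamine effect, across an oral dose range up to 100 mg/kg; terminal unbound brain concentrations calculated at the doses tested.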
# [9] = Terminal half-life in rat at 1 mg/kg, iv and 10 mg/kg, po; format: ADME, organism-based; details: in vivo, read-out: beta t1/2 (converted)
# Method in brief: (§4)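 Rat PK: compound formulated at 1 mg/mL in 20% HP-β-CD and given at 1 mg/kg IV and 10 mg/kg PO.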
# [10] = Cmax in rat brain at 1 mg/kg, iv and 10 mg/kg, po; format: ADME, organism-based
# Rattus norvegicus [11] = test: Toxicity in rat assessed as pro-convulsive behavior up to 120 mg/kg, po by modified Irwin neurological test battery method; format: organism-based; set-up: dose 120 mg/kg, route oral; details: in vivo
# Cytochrome P450 2D6 = Cytochrome P450 2D6 (Homo sapiens, UniProt P10635); test: Inhibition of human CYP2D6; format: ADME
# Method in brief: (§5)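 Cocktail assay in human liver microsomes using known probe substrates for the major CYP isoforms (2C9, 2D6, 3A4, 1A2). IC50 was determined for each isoform.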
# [12] = Plasma protein binding in human; format: ADME, cell-free
# Rattus norvegicus [13] = test: Antipsychotic activity in po dosed rat assessed as reversal of amphetamine-induced hyperlocomotion; format: functional, organism-based; method in brief: as §3
# [14] = Plasma protein binding in rat; format: ADME, cell-free
# [15] = Ratio of AUC in brain to plasma of rat at 1 mg/kg, iv and 10 mg/kg, po; format: ADME, organism-based
# Plasma = test: AUC in rat plasma at 1 mg/kg, iv and 10 mg/kg, po; format: ADME, organism-based; details: in vivo
# [16] = target: Metabotropic glutamate receptor 6 (Homo sapiens, UniProt O15303); test: Positive allosteric modulation at mGluR6 (unknown origin)
# [17] = target: Metabotropic glutamate receptor 1 (Homo sapiens, UniProt Q13255); test: Positive allosteric modulation at mGluR1 (unknown origin)
# Cytochrome P450 1A2 = target: T2, Cytochrome P450 1A2 (Homo sapiens, UniProt P05177); test: Inhibition of human CYP1A2; format: ADME
# T2 sequence (P05177 whole entry): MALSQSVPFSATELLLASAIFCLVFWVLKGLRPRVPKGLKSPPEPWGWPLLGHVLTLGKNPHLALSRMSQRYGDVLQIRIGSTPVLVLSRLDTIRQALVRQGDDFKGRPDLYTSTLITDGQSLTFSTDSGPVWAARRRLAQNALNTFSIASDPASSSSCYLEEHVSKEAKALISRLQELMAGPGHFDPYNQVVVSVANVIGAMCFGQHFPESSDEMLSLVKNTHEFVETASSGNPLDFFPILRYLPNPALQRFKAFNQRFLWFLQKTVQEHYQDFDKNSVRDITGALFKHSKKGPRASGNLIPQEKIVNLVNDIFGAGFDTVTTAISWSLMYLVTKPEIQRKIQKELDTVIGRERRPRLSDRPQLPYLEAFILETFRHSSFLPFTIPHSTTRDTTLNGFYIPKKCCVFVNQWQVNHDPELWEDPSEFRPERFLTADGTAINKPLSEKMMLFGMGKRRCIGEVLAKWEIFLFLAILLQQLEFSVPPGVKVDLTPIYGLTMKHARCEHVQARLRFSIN
# Method in brief: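 Cocktail assay in human liver microsomes with known probe substrates for CYP 2C9, 2D6, 3A4 and 1A2; IC50 determined.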
# Rattus norvegicus [18] = test: Volume of distribution at steady state in rat at 1 mg/kg, iv and 10 mg/kg, po; format: ADME, organism-based; details: in vivo; method in brief: as §4
# [19] = target: Metabotropic glutamate receptor 4 (Homo sapiens, UniProt Q14833); test: Positive allosteric modulation at mGluR4 (unknown origin)
# [20] = Fraction unbound in rat brain at 1 mg/kg, iv and 10 mg/kg, po; format: ADME, organism-based
# Cytochrome P450 2C9 = Cytochrome P450 2C9 (Homo sapiens, UniProt P11712); test: Inhibition of human CYP2C9; format: ADME; method in brief: as §5
# Rattus norvegicus [21] = test: Antipsychotic activity in rat assessed as reversal of amphetamine-induced hyperlocomotion at 100 mg/kg, po; format: functional; method in brief: as §3
# Rattus norvegicus [22] = test: Antipsychotic activity in rat assessed as reversal of amphetamine-induced hyperlocomotion at 56.6 mg/kg, po; format: functional
# Method in brief: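 Rats were dosed orally and scored for reversal of amphetamine-induced hyperlocomotion, a model of antipsychotic activity. Doses tested went up to 100 mg/kg. Terminal unbound brain concentrations were calculated at the tested doses.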
# [23] = target: Metabotropic glutamate receptor 2 (Homo sapiens, UniProt Q14416); test: Positive allosteric modulation at mGluR2 (unknown origin)
# [24] = target: Metabotropic glutamate receptor 3 (Homo sapiens, UniProt Q14832); test: Negative allosteric modulation at mGluR3 (unknown origin)
# [25] = target: Metabotropic glutamate receptor 8 (Homo sapiens, UniProt O00222); test: Positive allosteric modulation at mGluR8 (unknown origin)
# Cytochrome P450 3A4 = Cytochrome P450 3A4 (Homo sapiens, UniProt P08684); test: Inhibition of human CYP3A4; format: ADME; method in brief: as §5
# [26] = target: Metabotropic glutamate receptor 5 (Homo sapiens) (UniProt P41594); test: Agonist activity at mGluR5 (unknown origin) at 30 uM
# Metabotropic glutamate receptor 5 (Rattus norvegicus), sequence (P31424 21-1203 limits assumed): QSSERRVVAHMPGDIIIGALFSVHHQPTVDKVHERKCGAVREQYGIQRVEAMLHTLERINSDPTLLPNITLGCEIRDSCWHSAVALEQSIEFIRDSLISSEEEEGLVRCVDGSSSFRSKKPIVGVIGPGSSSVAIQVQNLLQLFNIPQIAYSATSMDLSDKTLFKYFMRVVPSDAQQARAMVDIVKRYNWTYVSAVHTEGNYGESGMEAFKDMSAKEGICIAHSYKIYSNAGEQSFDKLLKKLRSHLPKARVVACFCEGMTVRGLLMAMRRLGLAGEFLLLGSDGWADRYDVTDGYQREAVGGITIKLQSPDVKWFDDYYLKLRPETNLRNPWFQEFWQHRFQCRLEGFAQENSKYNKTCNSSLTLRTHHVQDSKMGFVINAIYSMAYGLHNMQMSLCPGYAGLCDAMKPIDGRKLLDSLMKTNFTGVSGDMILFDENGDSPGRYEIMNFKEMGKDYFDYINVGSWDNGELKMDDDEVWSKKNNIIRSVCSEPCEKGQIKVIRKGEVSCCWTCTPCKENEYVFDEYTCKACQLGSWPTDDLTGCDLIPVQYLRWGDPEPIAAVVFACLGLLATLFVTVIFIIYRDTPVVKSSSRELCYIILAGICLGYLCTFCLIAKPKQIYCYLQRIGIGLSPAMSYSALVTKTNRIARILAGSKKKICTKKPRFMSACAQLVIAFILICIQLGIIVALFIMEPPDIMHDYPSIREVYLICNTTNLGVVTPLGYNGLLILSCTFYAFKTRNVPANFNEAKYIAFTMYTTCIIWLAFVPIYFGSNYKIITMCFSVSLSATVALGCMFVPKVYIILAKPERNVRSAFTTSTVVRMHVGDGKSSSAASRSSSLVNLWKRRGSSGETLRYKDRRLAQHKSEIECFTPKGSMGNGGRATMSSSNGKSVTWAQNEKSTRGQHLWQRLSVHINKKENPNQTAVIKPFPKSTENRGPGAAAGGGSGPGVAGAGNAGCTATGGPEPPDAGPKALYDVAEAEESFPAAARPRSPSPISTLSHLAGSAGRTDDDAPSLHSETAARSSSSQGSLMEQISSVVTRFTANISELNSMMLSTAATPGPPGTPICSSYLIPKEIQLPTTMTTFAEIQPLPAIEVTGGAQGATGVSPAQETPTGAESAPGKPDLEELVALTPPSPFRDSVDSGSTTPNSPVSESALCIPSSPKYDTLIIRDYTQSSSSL
# T1 sequence (P31424 whole entry): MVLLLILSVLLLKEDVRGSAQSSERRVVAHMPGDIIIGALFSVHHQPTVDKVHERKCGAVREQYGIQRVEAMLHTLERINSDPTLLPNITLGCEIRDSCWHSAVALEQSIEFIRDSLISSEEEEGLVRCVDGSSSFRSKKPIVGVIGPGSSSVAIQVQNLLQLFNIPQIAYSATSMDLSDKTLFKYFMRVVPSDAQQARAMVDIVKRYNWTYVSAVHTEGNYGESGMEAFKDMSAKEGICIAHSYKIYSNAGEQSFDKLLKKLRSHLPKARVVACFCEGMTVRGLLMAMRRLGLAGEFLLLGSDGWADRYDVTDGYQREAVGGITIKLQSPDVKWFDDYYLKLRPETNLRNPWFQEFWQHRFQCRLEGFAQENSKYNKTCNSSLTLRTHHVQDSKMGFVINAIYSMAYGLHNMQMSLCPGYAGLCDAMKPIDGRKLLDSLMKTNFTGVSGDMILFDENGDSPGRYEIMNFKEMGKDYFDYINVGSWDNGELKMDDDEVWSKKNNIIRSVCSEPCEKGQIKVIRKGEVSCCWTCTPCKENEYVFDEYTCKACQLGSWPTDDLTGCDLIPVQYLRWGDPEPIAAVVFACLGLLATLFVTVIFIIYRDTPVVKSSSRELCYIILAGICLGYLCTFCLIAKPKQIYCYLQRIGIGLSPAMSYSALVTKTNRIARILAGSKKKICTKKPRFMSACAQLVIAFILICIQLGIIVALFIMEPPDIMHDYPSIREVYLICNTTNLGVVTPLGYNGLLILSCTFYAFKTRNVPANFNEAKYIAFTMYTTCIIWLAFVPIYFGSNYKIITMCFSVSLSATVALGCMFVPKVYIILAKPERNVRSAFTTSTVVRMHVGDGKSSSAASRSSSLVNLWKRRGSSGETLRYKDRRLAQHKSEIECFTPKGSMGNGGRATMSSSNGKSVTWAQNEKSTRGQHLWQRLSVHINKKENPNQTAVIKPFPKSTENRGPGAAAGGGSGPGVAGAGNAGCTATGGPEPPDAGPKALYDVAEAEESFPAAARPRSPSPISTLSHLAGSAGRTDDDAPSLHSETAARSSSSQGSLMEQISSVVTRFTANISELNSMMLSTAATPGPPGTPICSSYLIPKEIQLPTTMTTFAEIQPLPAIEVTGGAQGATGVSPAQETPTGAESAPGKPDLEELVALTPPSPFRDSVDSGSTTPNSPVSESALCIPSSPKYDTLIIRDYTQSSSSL
# Metabotropic glutamate receptor 1, sequence (Q13255 whole entry): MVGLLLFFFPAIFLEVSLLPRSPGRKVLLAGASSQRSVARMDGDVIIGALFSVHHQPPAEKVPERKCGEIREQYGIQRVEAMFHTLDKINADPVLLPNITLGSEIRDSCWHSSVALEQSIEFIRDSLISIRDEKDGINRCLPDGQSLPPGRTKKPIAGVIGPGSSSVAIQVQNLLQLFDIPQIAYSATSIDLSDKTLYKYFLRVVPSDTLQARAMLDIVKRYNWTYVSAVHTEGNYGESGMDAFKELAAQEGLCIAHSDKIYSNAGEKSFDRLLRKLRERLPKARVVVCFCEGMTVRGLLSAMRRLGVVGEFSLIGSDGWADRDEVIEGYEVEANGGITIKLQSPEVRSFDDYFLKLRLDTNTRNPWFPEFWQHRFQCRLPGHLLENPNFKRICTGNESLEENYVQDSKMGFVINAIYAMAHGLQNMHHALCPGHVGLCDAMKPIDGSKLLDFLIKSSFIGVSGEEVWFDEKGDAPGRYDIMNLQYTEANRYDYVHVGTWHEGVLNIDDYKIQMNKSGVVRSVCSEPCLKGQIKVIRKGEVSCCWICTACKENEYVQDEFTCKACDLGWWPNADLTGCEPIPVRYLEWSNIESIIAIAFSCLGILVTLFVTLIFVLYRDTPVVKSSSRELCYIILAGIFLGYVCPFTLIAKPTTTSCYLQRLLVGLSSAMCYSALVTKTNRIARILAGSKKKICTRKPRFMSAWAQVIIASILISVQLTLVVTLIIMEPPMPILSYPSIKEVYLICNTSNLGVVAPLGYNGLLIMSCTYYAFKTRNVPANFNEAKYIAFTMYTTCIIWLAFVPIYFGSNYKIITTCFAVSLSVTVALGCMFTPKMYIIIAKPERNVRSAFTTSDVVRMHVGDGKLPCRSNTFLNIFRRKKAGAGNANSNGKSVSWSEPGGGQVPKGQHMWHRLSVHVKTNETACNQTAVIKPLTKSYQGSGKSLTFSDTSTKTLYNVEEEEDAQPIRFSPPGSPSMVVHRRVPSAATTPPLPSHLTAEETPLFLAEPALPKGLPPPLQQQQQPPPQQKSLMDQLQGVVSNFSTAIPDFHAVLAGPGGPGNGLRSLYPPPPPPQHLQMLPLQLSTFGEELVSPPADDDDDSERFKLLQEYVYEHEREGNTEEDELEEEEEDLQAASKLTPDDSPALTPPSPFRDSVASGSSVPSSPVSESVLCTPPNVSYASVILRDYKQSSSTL
# Metabotropic glutamate receptor 6, sequence (O15303 whole entry): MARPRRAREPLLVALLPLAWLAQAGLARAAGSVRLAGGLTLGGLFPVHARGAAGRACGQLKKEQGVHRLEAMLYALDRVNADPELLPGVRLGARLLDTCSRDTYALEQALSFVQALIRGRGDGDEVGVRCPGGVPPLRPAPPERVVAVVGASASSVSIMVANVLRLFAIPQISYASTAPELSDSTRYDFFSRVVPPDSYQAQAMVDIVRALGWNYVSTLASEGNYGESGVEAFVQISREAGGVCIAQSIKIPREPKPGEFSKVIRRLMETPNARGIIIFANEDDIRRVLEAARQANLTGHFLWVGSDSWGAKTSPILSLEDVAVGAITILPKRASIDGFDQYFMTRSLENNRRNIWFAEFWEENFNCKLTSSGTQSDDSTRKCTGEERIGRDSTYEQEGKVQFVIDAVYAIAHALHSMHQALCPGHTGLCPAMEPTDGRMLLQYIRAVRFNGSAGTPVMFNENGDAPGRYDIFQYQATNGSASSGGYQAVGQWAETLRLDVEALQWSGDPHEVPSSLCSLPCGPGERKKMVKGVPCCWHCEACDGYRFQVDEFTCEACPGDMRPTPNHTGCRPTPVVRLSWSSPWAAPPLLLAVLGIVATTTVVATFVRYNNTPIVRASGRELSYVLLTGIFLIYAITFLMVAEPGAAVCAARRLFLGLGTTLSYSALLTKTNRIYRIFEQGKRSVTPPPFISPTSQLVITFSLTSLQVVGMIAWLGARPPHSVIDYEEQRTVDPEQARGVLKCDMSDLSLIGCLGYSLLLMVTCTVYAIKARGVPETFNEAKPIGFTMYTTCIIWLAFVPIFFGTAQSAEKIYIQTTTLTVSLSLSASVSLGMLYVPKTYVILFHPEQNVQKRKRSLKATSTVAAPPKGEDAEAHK
# Cytochrome P450 2C9, sequence (P11712 whole entry): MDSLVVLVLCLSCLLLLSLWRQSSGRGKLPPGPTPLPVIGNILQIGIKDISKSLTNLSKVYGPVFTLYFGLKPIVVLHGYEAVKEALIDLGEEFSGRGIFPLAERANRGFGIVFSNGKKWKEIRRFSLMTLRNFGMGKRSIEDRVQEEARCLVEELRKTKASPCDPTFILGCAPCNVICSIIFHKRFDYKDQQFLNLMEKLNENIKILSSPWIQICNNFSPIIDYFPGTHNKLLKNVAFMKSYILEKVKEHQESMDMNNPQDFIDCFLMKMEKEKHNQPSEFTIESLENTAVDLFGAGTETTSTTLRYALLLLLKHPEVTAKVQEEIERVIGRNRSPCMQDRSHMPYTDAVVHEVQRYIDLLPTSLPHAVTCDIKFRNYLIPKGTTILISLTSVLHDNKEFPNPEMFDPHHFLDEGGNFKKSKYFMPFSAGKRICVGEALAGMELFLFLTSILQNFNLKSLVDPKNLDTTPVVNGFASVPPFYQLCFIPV
smiles,measurement,setting,value
Cc1cn(-c2ccc(F)cc2)c(=O)n2cc(COc3ccccc3)nc12,"metabolised at 0.25 h, 1 µM",[1],36%
same,"metabolised at 0.25 h, 1 µM",[2],71%
same,pIC50,[3]; read-out: IC50,6.00
same,pIC50,[4],7.80
Cc1ccc(N2CCc3nc(COc4ccccc4)cn3C2=O)nc1,"metabolised at 0.25 h, 1 µM",[1],35%
same,pEC50,[5],6.31
same,"metabolised at 0.25 h, 1 µM",[2],98%
same,Emax,[6],74%
O=C1N(c2ccc(F)cc2)CCc2nc(COc3ccccc3)cn21,Activity,Canis familiaris,Toxic
same,pEC50,[7],< 5.00
same,Activity,Rattus norvegicus [8],Active
same,half-life,[9],55.8 min
same,Cmax,[10],6.05 µM
same,Activity,Rattus norvegicus [11],Toxic
same,pIC50,Cytochrome P450 2D6,< 4.70
same,"metabolised at 0.25 h, 1 µM",[1],18%
same,pEC50,[5],7.07
same,PPB,[12],90.3%
same,"metabolised at 0.25 h, 1 µM",[2],19%
same,Activity,Rattus norvegicus [13],Dose-dependent effect
same,PPB,[14],88.1%
same,Kp,[15],1.8
same,AUC,Plasma,7.2 µM·h
same,pEC50,[16],< 5.00
same,pEC50,[17],< 5.00
same,pIC50,Cytochrome P450 1A2,< 4.70
same,Vdss,Rattus norvegicus [18],1.4 L/kg
same,pEC50,[19],< 5.00
same,fraction unbound,[20],0.062
same,pIC50,Cytochrome P450 2C9,< 4.70
same,Activity,Rattus norvegicus [21],50%
same,Activity,Rattus norvegicus [22],50%
same,pEC50,[23],< 5.00
same,Emax,[6],70%
same,pIC50,[24],6.54
same,pEC50,[25],< 5.00
same,pIC50,Cytochrome P450 3A4,< 4.70
same,Activity,[26],inactive
O=c1n(-c2ccc(F)cc2)ccc2nc(COc3cccc(F)c3)cn12,"metabolised at 0.25 h, 1 µM",[1],13%
same,pEC50,[5],6.64
same,"metabolised at 0.25 h, 1 µM",[2],28%
same,Emax,[6],91%
O=C1N(c2ccc(F)cc2)CCc2nc(COc3cccc(F)c3)cn21,"metabolised at 0.25 h, 1 µM",[1],0%
same,pEC50,[5],7.16
same,"metabolised at 0.25 h, 1 µM",[2],29%
same,Emax,[6],72%
O=c1[nH]ccc2nc(COc3ccccc3)cn12,pEC50,[5],< 4.52
same,Emax,[6],19%
Cc1c(COc2ccccc2)nc2n1C(=O)N(c1ccc(F)cc1)CC2,"metabolised at 0.25 h, 1 µM",[1],21%
same,"metabolised at 0.25 h, 1 µM",[2],46%
same,IC50,[3]; read-out: pIC50 (converted),525 nM
same,pIC50,[4],6.28
O=c1n(-c2cccc(F)c2)ccc2nc(COc3ccccc3)cn12,"metabolised at 0.25 h, 1 µM",[1],47%
same,pEC50,[5],6.29
same,"metabolised at 0.25 h, 1 µM",[2],71%
same,Emax,[6],69%
Cc1cccc(-n2ccc3nc(COc4ccccc4)cn3c2=O)n1,pEC50,[5],5.45
same,Emax,[6],64%
O=c1n(-c2ccc(F)cc2)ccc2nc(COc3ccccn3)cn12,pEC50,[5],5.50
same,Emax,[6],88%
Cc1nc(-n2ccc3nc(COc4ccccc4)cn3c2=O)ccc1F,"metabolised at 0.25 h, 1 µM",[1],8%
same,pEC50,[5],6.43
same,"metabolised at 0.25 h, 1 µM",[2],50%
same,Emax,[6],77%
Cc1nc(N2CCc3nc(COc4ccccc4)cn3C2=O)ccc1F,"metabolised at 0.25 h, 1 µM",[1],31%
same,pEC50,[5],6.74
same,"metabolised at 0.25 h, 1 µM",[2],93%
same,Emax,[6],91%
O=c1n(-c2ccc(F)cc2)ccc2nc(COc3ccccc3)cn12,pEC50,[7],< 5.00
same,"metabolised at 0.25 h, 1 µM",[1],14%
same,pEC50,[5],6.51
same,PPB,[12],96.4%
same,"metabolised at 0.25 h, 1 µM",[2],27%
same,PPB,[14],93.1%
same,pEC50,[16],< 5.00
same,pEC50,[17],< 5.00
same,pEC50,[19],< 5.00
same,pEC50,[23],< 5.00
same,Emax,[6],83%
same,pIC50,[24],6.20
same,pEC50,[25],< 5.00
O=c1n(Cc2ccccc2)ccc2nc(COc3ccccc3)cn12,pEC50,[5],5.80
same,Emax,[6],93%
CN(C)c1cccc(-n2ccc3nc(COc4ccccc4)cn3c2=O)n1,"metabolised at 0.25 h, 1 µM",[1],66%
same,pEC50,[5],6.55
same,"metabolised at 0.25 h, 1 µM",[2],90%
same,Emax,[6],87%
O=c1n(-c2ccc(F)c(F)c2)ccc2nc(COc3ccccc3)cn12,pEC50,[5],6.64
same,Emax,[6],93%
O=C1N(c2ccc(F)cn2)CCc2nc(COc3ccccc3)cn21,"metabolised at 0.25 h, 1 µM",[1],1%
same,pEC50,[5],6.44
same,"metabolised at 0.25 h, 1 µM",[2],14%
same,Emax,[6],66%
